# Experimental data from different studies.
# Compare with care: the assays were run in different laboratories.
# Read-out: cell growth or viability
Compound,cell line,method,time,IC50
Cc1c(C)c2c(c(C)c1O)CCC(C)(COc1ccc(CC3SC(=O)NC3=O)cc1)O2 (centres unmarked),THLE-2,MTT,,16300 nM
Cc1cc(Nc2ncnc3ccc(NC4=NC(C)(C)CO4)cc23)ccc1Oc1ccn2ncnc2c1,NCI-N87,ATP luminescence,,89.8 nM
NNc1nc2ccc(Br)cc2c(=O)n1-c1ccc(Cl)cc1,SW480,MTT,48 h,10900 nM
COc1cccc2c1C(=O)c1c(O)c3c(c(O)c1C2=O)C[C@@](O)(C(=O)CO)C[C@@H]3O[C@H]1C[C@H](N)[C@H](O)[C@H](C)O1,SW480,MTT,72 h,750 nM
CN(C)C(=O)Nc1nc2ccc(Br)cc2c(=O)n1-c1ccccc1,SW480,MTT,48 h,> 200000 nM
Nc1ccccc1NC(=O)c1ccc(Cn2cnc3c(Nc4ccc(Cl)cc4)ncnc32)cc1,MM1.S,MTT,72 h,1130 nM
C#Cc1cccc(Nc2ncnc3cc(OCCOC)c(OCCOC)cc23)c1,SW480,MTT,48 h,11200 nM
O=C(NO)c1ccc(Cn2cnc3c(Nc4ccc(Cl)cc4)ncnc32)cc1,MM1.S,MTT,72 h,2640 nM
COc1c(Cl)cccc1Nc1c(-c2ccncc2OC[C@@H]2COCCO2)[nH]c2c1C(=O)NCC2,NCI-N87,ATP luminescence,,12.7 nM
CC1=CC(=O)C(C(C)C)=CC1=O,FR2,SRB,48 h,< 100000 nM
CC(C)C[C@H](NC(=O)[C@@H]1Cc2c(F)c(F)c(c(F)c2F)Sc2ccc(cc2)CC(=O)N[C@@H](C(C)C)C(=O)N1)C(=O)[C@@]1(C)CO1,D283 Med,,,91 nM
COc1ccc(Nc2ncnc3c2ncn3Cc2ccc(C(=O)NO)cc2)cc1,MM1.S,MTT,72 h,2040 nM
O=P1(C2CCCCC2)CCCCC1,SW480,MTT,72 h,5100 nM
CN1CCC(NC2CCc3[nH]c4c(C(N)=O)ccc(-c5ccccc5Cl)c4c3C2)CC1 (centres unmarked),HGC-27,,96 h,9.61 nM
CC1(P2(=O)CCCCC2)CCCCC1,SW480,MTT,72 h,> 100000 nM
CN(C)C(=O)Nc1nc2c(Cl)cc(Cl)cc2c(=O)n1-c1ccccc1,SW480,MTT,48 h,> 200000 nM
Nc1ccccc1NC(=O)c1ccc(Cn2cnc3c(Nc4ccc(Br)cc4F)ncnc32)cc1,MM1.S,MTT,72 h,1470 nM
NNc1nc2ccc(Br)cc2c(=O)n1-c1ccccc1,SW480,MTT,48 h,136000 nM
Cc1cc2c(C(N)=O)cccc2n1-c1nc2c(c(NCc3ccccc3)n1)CCCN2,MM1.S,,72 h,700 nM
Cc1ccc(NNc2nc3ccc(Br)cc3c(=O)n2-c2ccccc2)cc1,SW480,MTT,48 h,85400 nM
C=C1CC[C@@H]2[C@](C)(CO)[C@H](O)CC[C@@]2(C)[C@@H]1C/C=C1/C(=O)OC[C@H]1O,SW480,MTT,48 h,4480 nM
O=C(NO)Nc1nc2ccc(Br)cc2c(=O)n1-c1ccccc1,SW480,MTT,48 h,> 200000 nM
COc1cccc2c1C(=O)c1c(O)c3c(c(O)c1C2=O)C[C@@](O)(C(=O)CO)C[C@@H]3O[C@H]1C[C@H](N)[C@H](O)[C@H](C)O1,SW480,MTT,48 h,90 nM
